Test system: U2OS
Experiment: Multiplex assay against U2OS
Assay type: toxicity, cell-based
Conditions: human
Summary of the method: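 Compound was added to live cells that had been stained at seeding with Hoechst33342, BioTracker Green Microtubule Cytoskeleton Dye, MitoTracker Red and Annexin V Alexa Fluor 680, and imaging followed on a CQ1 microscope at 37°C and 5% CO2. CellPathfinder machine-learning gating divided cells into Hoechst high-intensity objects or normal cells, normal cells into healthy, pyknosed or fragmented nuclei, and pyknosed cells into mitotic or apoptotic. Tubulin, mitochondrial-mass and membrane-permeability phenotypes are per cents of healthy-nucleus cells.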

[1] = 12 h, 1 µM, compound concentration 1 uM, replicate 1
[2] = 12 h, 1 µM, compound concentration 1 uM, replicate 2
[3] = 12 h, 10 µM, compound concentration 10 uM, replicate 1
[4] = 12 h, 10 µM, compound concentration 10 uM, replicate 2
[5] = 24 h, 1 µM, compound concentration 1 uM, replicate 1
[6] = 24 h, 1 µM, compound concentration 1 uM, replicate 2
[7] = 24 h, 10 µM, compound concentration 10 uM, replicate 1
[8] = 24 h, 10 µM, compound concentration 10 uM, replicate 2
[9] = 48 h, 1 µM, compound concentration 1 uM, replicate 1
[10] = 48 h, 1 µM, compound concentration 1 uM, replicate 2
[11] = 48 h, 10 µM, compound concentration 10 uM, replicate 1
[12] = 48 h, 10 µM, compound concentration 10 uM, replicate 2

With `C[C@H](NC(=O)c1c(C(F)F)nn(C)c1Oc1cccc(C(F)(F)F)c1)c1ccc(C(=O)O)cc1` [PALUPIPRANT] the “Population Apoptotic (%)” value [1] was 60%, the “Population Fragmented Nuclei (%)” value [1] was 27% and the “Population Healthy Nuclei (%)” value [1] was 63%. The “Population Hoechst High Intensity Objects (%)” value [1] was 3%, the “Population Membrane Permeable-Phenotype (%)” value [1] was 4% and the “Population Mitochondria Different-Phenotype (%)” value [1] was 1%. For the same molecule, the “Population Mitotic Cells (%)” value [1] was 39%, the “Population Normal (%)” value [1] was 96% and the “Population Pyknosed Nuclei (%)” value [1] was 8%. For the same molecule, the “Population Tubulin-Different-Phenotype (%)” value [1] was 1%, the “Total Cell Count” value [1] was 266 and the “Population Apoptotic (%)” value [2] was 91%. The “Population Fragmented Nuclei (%)” value [2] was 12%, the “Population Healthy Nuclei (%)” value [2] was 78% and the “Population Hoechst High Intensity Objects (%)” value [2] was 0%. The “Population Mitochondria Different-Phenotype (%)” value [2] was 0%, the “Population Mitotic Cells (%)” value [2] was 8% and the “Population Normal (%)” value [2] was 99%. For the same molecule, the “Population Pyknosed Nuclei (%)” value [2] was 9%, the “Population Tubulin-Different-Phenotype (%)” value [2] was 2% and the “Total Cell Count” value [2] was 132. The “Population Apoptotic (%)” value [3] was 83%, the “Population Fragmented Nuclei (%)” value [3] was 28% and the “Population Healthy Nuclei (%)” value [3] was 62%. The “Population Hoechst High Intensity Objects (%)” value [3] was 3%, the “Population Membrane Permeable-Phenotype (%)” value [3] was 7% and the “Population Mitochondria Different-Phenotype (%)” value [3] was 4%. The “Population Mitotic Cells (%)” value [3] was 16%, the “Population Normal (%)” value [3] was 96% and the “Population Pyknosed Nuclei (%)” value [3] was 8%. The “Population Tubulin-Different-Phenotype (%)” value [3] was 5%, the “Total Cell Count” value [3] was 293 and the “Population Apoptotic (%)” value [4] was 100%. For the same molecule, the “Population Fragmented Nuclei (%)” value [4] was 13%, the “Population Healthy Nuclei (%)” value [4] was 77% and the “Population Membrane Permeable-Phenotype (%)” value [4] was 5%. For the same molecule, the “Population Mitochondria Different-Phenotype (%)” value [4] was 2%, the “Population Mitotic Cells (%)” value [4] was 0% and the “Population Tubulin-Different-Phenotype (%)” value [4] was 2%. The “Total Cell Count” value [4] was 117, the “Population Apoptotic (%)” value [5] was 87% and the “Population Fragmented Nuclei (%)” value [5] was 20%. The “Population Healthy Nuclei (%)” value [5] was 72%, the “Population Hoechst High Intensity Objects (%)” value [5] was 2% and the “Population Membrane Permeable-Phenotype (%)” value [5] was 4%. For the same molecule, the “Population Mitochondria Different-Phenotype (%)” value [5] was 1%, the “Population Mitotic Cells (%)” value [5] was 12% and the “Population Normal (%)” value [5] was 97%. The “Population Pyknosed Nuclei (%)” value [5] was 7%, the “Population Tubulin-Different-Phenotype (%)” value [5] was 3% and the “Total Cell Count” value [5] was 316. For the same molecule, the “Population Apoptotic (%)” value [6] was 94%, the “Population Fragmented Nuclei (%)” value [6] was 14% and the “Population Healthy Nuclei (%)” value [6] was 73%. For the same molecule, the “Population Hoechst High Intensity Objects (%)” value [6] was 1%, the “Population Membrane Permeable-Phenotype (%)” value [6] was 5% and the “Population Mitochondria Different-Phenotype (%)” value [6] was 0%. The “Population Mitotic Cells (%)” value [6] was 5%, the “Population Normal (%)” value [6] was 98% and the “Population Pyknosed Nuclei (%)” value [6] was 11%. The “Population Tubulin-Different-Phenotype (%)” value [6] was 5%, the “Total Cell Count” value [6] was 147 and the “Population Apoptotic (%)” value [7] was 91%. For the same molecule, the “Population Fragmented Nuclei (%)” value [7] was 18%, the “Population Healthy Nuclei (%)” value [7] was 74% and the “Population Hoechst High Intensity Objects (%)” value [7] was 2%. The “Population Membrane Permeable-Phenotype (%)” value [7] was 5%, the “Population Mitochondria Different-Phenotype (%)” value [7] was 3% and the “Population Mitotic Cells (%)” value [7] was 8%. For the same molecule, the “Population Normal (%)” value [7] was 97%, the “Population Pyknosed Nuclei (%)” value [7] was 7% and the “Population Tubulin-Different-Phenotype (%)” value [7] was 1%. The “Total Cell Count” value [7] was 339, the “Population Fragmented Nuclei (%)” value [8] was 13% and the “Population Healthy Nuclei (%)” value [8] was 77%. The “Population Mitochondria Different-Phenotype (%)” value [8] was 1%, the “Population Pyknosed Nuclei (%)” value [8] was 8% and the “Population Tubulin-Different-Phenotype (%)” value [8] was 0%. The “Total Cell Count” value [8] was 139, the “Population Apoptotic (%)” value [9] was 82% and the “Population Fragmented Nuclei (%)” value [9] was 15%. For the same molecule, the “Population Healthy Nuclei (%)” value [9] was 73%, the “Population Hoechst High Intensity Objects (%)” value [9] was 2% and the “Population Membrane Permeable-Phenotype (%)” value [9] was 3%. The “Population Mitochondria Different-Phenotype (%)” value [9] was 1%, the “Population Mitotic Cells (%)” value [9] was 17% and the “Population Normal (%)” value [9] was 97%. The “Population Pyknosed Nuclei (%)” value [9] was 11%, the “Population Tubulin-Different-Phenotype (%)” value [9] was 1% and the “Total Cell Count” value [9] was 426. The “Population Apoptotic (%)” value [10] was 92%, the “Population Healthy Nuclei (%)” value [10] was 70% and the “Population Hoechst High Intensity Objects (%)” value [10] was 0%. For the same molecule, the “Population Mitochondria Different-Phenotype (%)” value [10] was 0%, the “Population Mitotic Cells (%)” value [10] was 7% and the “Population Normal (%)” value [10] was 99%. The “Population Pyknosed Nuclei (%)” value [10] was 13%, the “Population Tubulin-Different-Phenotype (%)” value [10] was 2% and the “Total Cell Count” value [10] was 207. The “Population Apoptotic (%)” value [11] was 91%, the “Population Fragmented Nuclei (%)” value [11] was 18% and the “Population Healthy Nuclei (%)” value [11] was 73%. For the same molecule, the “Population Hoechst High Intensity Objects (%)” value [11] was 2%, the “Population Membrane Permeable-Phenotype (%)” value [11] was 5% and the “Population Mitochondria Different-Phenotype (%)” value [11] was 3%. For the same molecule, the “Population Mitotic Cells (%)” value [11] was 8%, the “Population Normal (%)” value [11] was 97% and the “Population Pyknosed Nuclei (%)” value [11] was 7%. For the same molecule, the “Population Tubulin-Different-Phenotype (%)” value [11] was 3%, the “Total Cell Count” value [11] was 463 and the “Population Apoptotic (%)” value [12] was 85%. For the same molecule, the “Population Fragmented Nuclei (%)” value [12] was 14%, the “Population Healthy Nuclei (%)” value [12] was 79% and the “Population Hoechst High Intensity Objects (%)” value [12] was 1%. The “Population Membrane Permeable-Phenotype (%)” value [12] was 1%, the “Population Mitochondria Different-Phenotype (%)” value [12] was 1% and the “Population Mitotic Cells (%)” value [12] was 14%. For the same molecule, the “Population Normal (%)” value [12] was 98%, the “Population Pyknosed Nuclei (%)” value [12] was 6% and the “Population Tubulin-Different-Phenotype (%)” value [12] was 0%. The “Total Cell Count” value [12] was 223.
